# Assay results of several laboratories.
# Protocols differ between the studies behind these lines.
# Target: Dual specificity tyrosine-phosphorylation-regulated kinase 1B (DYRK1B, Homo sapiens, UniProt Q9Y463)
Structure (SMILES),assay,setting,measurement,value
COc1cc(Nc2ncc(F)c(Nc3ccc4c(n3)NC(=O)C(C)(C)O4)n2)cc(OC)c1OC,"binding, competition with immobilised ligand",10 µM,inhibition,78%
Cn1cc(-c2cccc(N3CCc4c(sc5c4CC(C)(C)C5)C3=O)c2CO)cc(Nc2ccncn2)c1=O,"enzyme activity, inhibitor",1 µM,inhibition,2%
N#CC1(c2ccccn2)CCN(Cc2cc(C(=O)O)c(=O)n3ccccc23)CC1,"cell-free assay, competition with immobilised ligand",1 µM,remaining binding,98%
Cn1cc(-c2cc(F)cc(N3CCn4c(cc5c4CCCC5)C3=O)c2CO)cc(Nc2ccc(N3CCN(C4COC4)CC3)cn2)c1=O,"enzyme activity, inhibitor",0.1 µM,inhibition,6%
CC(C)(C)c1nc2c(s1)c1nc(N)ncc1c1ccc(NS(=O)(=O)c3c(F)cccc3F)c(F)c12,"enzyme activity, inhibitor, radiometric",1 µM,remaining activity,106%
C=CC(=O)N1CCC[C@@H](n2nc(-c3ccc(Oc4ccccc4)cc3)c3c(N)ncnc32)C1,cell-free assay,10 µM,remaining signal,125%
Cc1nn(C)cc1-c1nc2c(N3CCN(Cc4ccc(Cl)cc4)CC3)c(Cl)cnc2[nH]1,"binding, competition with immobilised ligand",1 µM,remaining binding,75%
COc1ccc(COc2ccc(Cc3cnc(N)nc3N)cc2OC)cc1,"enzyme activity, inhibitor, radiometric",0.5 µM,remaining activity,104%
COCc1c(-c2cc3cc(C)cc(OC)c3s2)c2c(N)ncnn2c1CN1CCNC(=O)C1,"cell-free assay, competition with immobilised ligand",1 µM,inhibition,71%
O=C1NC(=O)C(c2cn(CCCn3ccnc3)c3ccccc23)=C1Nc1ccccc1,"enzyme activity, inhibitor, radiometric",0.5 µM,remaining activity,56.3%
COc1ncccc1-c1cnn2ccc(N3CCN(C(=O)OC(C)C)CC3)nc12,"binding, competition with immobilised ligand",1 µM,remaining binding,65%
Nc1ncc(-c2nc(N3CCOCC3)nc(N3CCOCC3)n2)c(C(F)F)n1,"cell-free assay, competition with immobilised ligand",10 µM,remaining binding,76%
CC#CC(=O)Nc1cc2c(Nc3ccc(F)c(Cl)c3)ncnc2cn1,"enzyme activity, inhibitor, radiometric",0.5 µM,remaining activity,103%
Cn1cncc1[C@@](O)(COc1ccc(C#N)cc1-c1ccc(OC(F)(F)F)cc1)c1ccc(C#N)cc1,"cell-free assay, competition with immobilised ligand",1 µM,remaining binding,38%
CC(C)(C)c1nc(-c2cccc(NS(=O)(=O)c3c(F)cccc3F)c2F)c(-c2ccnc(N)n2)s1,"enzyme activity, inhibitor, radiometric",1 µM,remaining activity,98%
